Like-named read-outs stand apart in the source and are kept apart here.
Legend:
PelD = PelD (Pseudomonas aeruginosa, UniProt A0A0H2ZD98); test: DRaCALA / DRaCALA-HTS inhibition of 32P-cdiGMP binding to PelD; conditions: for fraction bound of 32P-cdiGMP to PelD in DRaCALA-HTS: NCC1 library screen, cutoff 3 standard deviations below the average
WspR [1] = biological target: T1, WspR (Pseudomonas aeruginosa, UniProt Q9HXT9); test: WspR DGC activity assay by TLC; type: biochemical; conditions: for DGC activity of wild-type WspR (inhibition): 50 μM; for WspR activity after DTT treatment of preincubated WspR: with DTT
[2] = tested on: WspR with C49A substitution; test: DGC activity assay of C49A WspR; type: biochemical, Pseudomonas aeruginosa; conditions: 50 μM
Procedure, shortened: (§1)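 Purified WspR point mutants (C49A, C240A, or AxxA at the RxxD I-site), expressed from cloned alleles. Diguanylate cyclase activity measured by thin-layer chromatography (TLC) with test compound or cdiGMP at 50 μM, against a DMSO control. Compounds were dissolved in DMSO.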

[3] = tested on: AxxA WspR (RxxD I-site abolished); test: DGC activity assay of AxxA WspR; type: biochemical, Pseudomonas aeruginosa; conditions: 50 μM
Procedure, shortened: as §1

WspR [4] = biological target: T1, WspR; test: DRaCALA inhibition of 32P-cdiGMP binding to WspR
[5] = tested on: WspR with C240A substitution; test: DGC activity assay of C240A WspR; type: biochemical, Pseudomonas aeruginosa; conditions: 50 μM
Procedure, shortened: as §1

[6] = tested on: PDE (RocR, PvrR, FimX) or PilZ (Alg44, PA3353) proteins; test: DRaCALA inhibition of 32P-cdiGMP binding to PDE and PilZ proteins; set-up: species or system P. aeruginosa; conditions: Eb 50 μM
Procedure, shortened: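 Purified protein was mixed with ³²P-cdiGMP in the presence of 50 μM test compound or DMSO, then spotted on nitrocellulose. Spots were imaged by phosphorimager. Fraction bound = corrected bound-ligand intensity ÷ total spot intensity.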

PA14 pMMB-WspR = test: Crystal violet pellicle assay, DGC-dependent biofilm formation; type: cell-based, Pseudomonas aeruginosa; conditions: IPTG-induced WspR, static incubation 30 °C, 16 hours
PA14 ΔretS = test: Crystal violet pellicle assay, DGC-independent biofilm formation; type: cell-based, Pseudomonas aeruginosa
[7] = tested on: P. aeruginosa PA14 overexpressing DGCs; test: Swim motility assay of PA14 overexpressing DGCs; type: cell-based, Pseudomonas aeruginosa; conditions: for change in swimming motility compared to the DMSO control: PA14 overexpressing PA0847, IPTG; for change in swimming motility compared to the DMSO control / increase in swimming diameter compared to the DMSO control: 50 μM
P. aeruginosa PA14 = test: Growth curves; type: cell-based, Pseudomonas aeruginosa; conditions: 50 μM, LB, 37 °C, 16 hours, vs DMSO
Procedure, shortened: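 P. aeruginosa PA14 grown overnight in LB at 37 °C with shaking, then subcultured in LB with 50 μM test compound or 2% DMSO alone. Grown with shaking at 37 °C for 16 h. A600 read every 5 minutes.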

Alg44 = Alg44 (Pseudomonas aeruginosa, UniProt Q9HY69); test: DRaCALA / DRaCALA-HTS binding of 32P-cdiGMP to Alg44; conditions: for Kd: Kd of Alg44 binding to 32P-cdiGMP
[8] = PA14 overexpressing PA1107, IPTG
[9] = PA14 overexpressing PA1120, IPTG
[10] = PA14 overexpressing PA1727, IPTG

Chain of Alg44 (Q9HY69 whole entry): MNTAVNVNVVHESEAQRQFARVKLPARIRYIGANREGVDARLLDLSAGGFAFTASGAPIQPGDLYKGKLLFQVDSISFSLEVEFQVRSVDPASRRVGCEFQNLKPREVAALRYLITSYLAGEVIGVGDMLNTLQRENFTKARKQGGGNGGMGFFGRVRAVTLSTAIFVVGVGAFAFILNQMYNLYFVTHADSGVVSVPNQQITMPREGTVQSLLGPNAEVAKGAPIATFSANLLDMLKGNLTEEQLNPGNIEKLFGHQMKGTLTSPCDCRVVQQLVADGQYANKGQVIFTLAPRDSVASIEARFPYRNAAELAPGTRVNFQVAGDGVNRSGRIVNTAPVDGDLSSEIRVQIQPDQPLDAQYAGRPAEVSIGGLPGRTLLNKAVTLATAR

Structure (SMILES)	DGC activity of wild-type WspR (inhibition) (WspR [1])	WspR activity after DTT treatment of preincubated WspR (WspR [1])	DGC activity of C49A WspR (inhibition) [2]	DGC activity of AxxA WspR (inhibition) [3]	DGC activity of C240A WspR (inhibition) [5]	reduction of 32P-cdiGMP binding to PDE or PilZ proteins [6]	reduction of biofilm formation compared to the DMSO control (PA14 pMMB-WspR)	DGC-independent biofilm formation (PA14 ΔretS)	change in swimming motility compared to the DMSO control [7]	increase in swimming diameter compared to the DMSO control [7, 8] [fold]	increase in swimming diameter compared to the DMSO control [7, 9] [fold]	increase in swimming diameter compared to the DMSO control [7, 10] [fold]	increase in swimming diameter compared to the DMSO control ([7]; PA14 overexpressing WspR, IPTG) [fold]	growth of P. aeruginosa PA14 (P. aeruginosa PA14)	fraction bound of 32P-cdiGMP to PelD in DRaCALA-HTS (PelD)	other results
O=C1c2ccccc2[Se](=O)N1c1ccccc1 (centres unmarked) [EbO, ebselen oxide]	inhibited	returned WspR activity to the level of the DMSO control	still susceptible to inhibition	no longer inhibited	completely refractory	did not reduce	~ 40%	Neither Eb nor EbO reduced biofilm formation	no change in swimming motility	4	3.4	1.3	2.5	No difference in growth	–	reduction of cdiGMP binding to PelD (PelD; compared to the DMSO control, Eb 50 μM): ~ 60%; IC50 (PelD; read-out: IC50 for PelD (inhibition of cdiGMP binding), DRaCALA): 5 ± 2 µM; reduction of WspR activity (velocity) (WspR [1]; 10 μM GTP, inhibitor 50 μM): 87%; IC50 for WspR (inhibition of cdiGMP binding) (WspR [4]; DRaCALA): did not show inhibition; reduction of cdiGMP binding to WspR (WspR [4]; compared to the DMSO control, Eb 50 μM, no preincubation): ~ 30%; reduction of 32P-cdiGMP binding to WspR after preincubation (WspR [4]; preincubation of WspR for 30 minutes before addition of 32P-cdiGMP): 86%; reversal of cdiGMP-mediated repression of swimming, concentration dependence ([7]; PA14 overexpressing PA3702, IPTG, different concentrations): at a lower concentration
Nc1nc2c(ncn2[C@@H]2O[C@@H]3COP(=O)(O)O[C@H]4[C@@H](O)[C@H](n5cnc6c(=O)[nH]c(N)nc65)O[C@@H]4COP(=O)(O)O[C@H]3[C@H]2O)c(=O)[nH]1 [cdiGMP, cyclic-di-GMP]	inhibited	–	still susceptible to inhibition	no longer inhibited	inhibited	–	–	–	–	–	–	–	–	–	no binding was observed	average fraction bound of 32P-cdiGMP to Alg44 with cdiGMP competitor (Alg44; 384-well plate, 25 μM unlabeled cdiGMP): 0.007±0.005; Kd (Alg44; 384 well format, HTS-DRaCALA): 0.239 ± 0.007 µM; Kd (Alg44; fraction bound in individual reaction mixtures): 0.38 ± 0.02 µM
O=c1c2ccccc2[se]n1-c1ccccc1 [Eb, ebselen]	inhibited	returned WspR activity to the level of the DMSO control	still susceptible to inhibition	no longer inhibited	completely refractory	≤ 25%	~ 40%	Neither Eb nor EbO reduced biofilm formation	no change in swimming motility	3.4	2.5	1.1	2	No difference in growth	below the positive cutoff of 3 standard deviations below the average	IC50 (PelD): 5 ± 2 µM; inhibition at 50 µM (PelD; read-out: reduction of cdiGMP binding to PelD): 80%; inhibition at 50 µM (WspR [1]; read-out: reduction of WspR activity (velocity)): 87%; WspR velocity at varying substrate and Eb concentrations (WspR [1]; varying substrate concentrations): reduced WspR velocity in a concentration dependent manner; IC50 (WspR [4]): 13.6 ± 0.5 µM; inhibition at 50 µM (WspR [4]; read-out: reduction of cdiGMP binding to WspR): 90%

Reference: article PMC4545405 (ACS chemical biology, 2013)
